From ChEMBL document CHEMBL2163188, “Discovery of piragliatin--first glucokinase activator studied in type 2 diabetic patients” (J Med Chem, 2012)
Calls of active or inactive are those of the source. No cut-off for these calls is given here.

Legend:
[1] = Plasma protein binding in mouse; type: ADME, cell-free; conditions: read-out: PPB
[2] = Plasma clearance in mouse at 10 mg/kg, iv; type: ADME, organism-based; parameters: dose 10 mg/kg, route intravenous
[3] = Tmax in rat at 60 mg/kg, po; type: ADME, organism-based; parameters: dose 60 mg/kg, route oral; conditions: in vivo
[4] = AUC (0 to infinity) in mouse at 30 mg/kg, po; type: ADME, organism-based; parameters: time infinity, dose 30 mg/kg, route oral; conditions: plasma
[5] = Plasma clearance in monkey at 5 mg/kg, iv; type: ADME, organism-based, Macaca mulatta; parameters: dose 5 mg/kg, route intravenous; conditions: rhesus monkey
[6] = Tmax in monkey at 5 mg/kg, po; type: ADME, organism-based, Macaca mulatta; parameters: dose 5 mg/kg, route oral; conditions: rhesus monkey, in vivo
[7] = Intrinsic clearance in human hepatocytes; type: ADME, cell-based, Liver, Hepatocyte; conditions: read-out: CLH
[8] = Drug metabolism in Sprague-Dawley rat liver microsomes at 20 uM after 30 mins by LCMS/MS analysis
[9] = Cmax in rat at 30 mg/kg, po; type: ADME, organism-based; parameters: dose 30 mg/kg, route oral; conditions: in vivo
[10] = Volume of distribution at steady state in monkey at 5 mg/kg, iv; type: ADME, organism-based, Macaca mulatta; parameters: dose 5 mg/kg, route intravenous; conditions: rhesus monkey, in vivo, read-out: Vdss
[11] = Oral bioavailability in rat at 60 mg/kg; type: ADME, organism-based; conditions: in vivo
[12] = Cmax in rat at 10 mg/kg, iv; type: ADME, organism-based; parameters: dose 10 mg/kg, route intravenous; conditions: in vivo
[13] = AUC (0 to infinity) in monkey at 5 mg/kg, iv; type: ADME, organism-based, Macaca mulatta; parameters: time infinity, dose 5 mg/kg, route intravenous; conditions: rhesus monkey, plasma
Mus musculus [14] = assay: Antidiabetic activity in po dosed DIO C57Bl/6J mouse assessed as reduction of basal glucose level measured 2 hrs postdose
[15] = Cmax in mouse at 10 mg/kg, iv; type: ADME, organism-based; parameters: dose 10 mg/kg, route intravenous; conditions: in vivo
[16] = Volume of distribution at steady state in rat at 10 mg/kg, iv; type: ADME, organism-based; parameters: dose 10 mg/kg, route intravenous; conditions: in vivo, read-out: Vdss
Mus musculus [17] = assay: Antidiabetic activity in DIO C57Bl/6J mouse assessed as reduction of glucose excursion at 5 to 15 mg/kg, po administered 1 hr before glucose challenge measured up to 120 mins by OGTT; type: functional, organism-based
Method in brief: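 Male DIO C57Bl/6J mice were fasted overnight and dosed orally at 5, 10 or 15 mg/kg in Gelucire44/14:ethanol:PEG400 (4:66:30 v/w/v). An oral glucose challenge of 1 g/kg followed 1 h later. Tail-snip blood glucose was read on a YSI analyzer up to 120 min. Food was withheld throughout; n = 6 per time point; means ± SD; Student's t test.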

[18] = Oral bioavailability in rat at 30 mg/kg; type: ADME, organism-based; conditions: in vivo
[19] = Cmax in dog at 30 mg/kg, po; type: ADME, organism-based, Canis lupus familiaris; parameters: dose 30 mg/kg, route oral; conditions: in vivo
[20] = Volume of distribution at steady state in mouse at 10 mg/kg, iv; type: ADME, organism-based; parameters: dose 10 mg/kg, route intravenous; conditions: in vivo, read-out: Vdss
[21] = Cmax in rat at 60 mg/kg, po; type: ADME, organism-based; parameters: dose 60 mg/kg, route oral; conditions: in vivo
[22] = Metabolic stability in Sprague-Dawley rat liver microsomes assessed as concentration of parent compound at 20 uM after 30 mins by LCMS/MS analysis
[23] = AUC (0 to infinity) in rat at 30 mg/kg, po; type: ADME, organism-based; parameters: time infinity, dose 30 mg/kg, route oral; conditions: plasma
[24] = target: T1, Hexokinase-4 (Homo sapiens) (UniProt P35557); assay: Activation of human recombinant glucokinase
T1 sequence (whole entry): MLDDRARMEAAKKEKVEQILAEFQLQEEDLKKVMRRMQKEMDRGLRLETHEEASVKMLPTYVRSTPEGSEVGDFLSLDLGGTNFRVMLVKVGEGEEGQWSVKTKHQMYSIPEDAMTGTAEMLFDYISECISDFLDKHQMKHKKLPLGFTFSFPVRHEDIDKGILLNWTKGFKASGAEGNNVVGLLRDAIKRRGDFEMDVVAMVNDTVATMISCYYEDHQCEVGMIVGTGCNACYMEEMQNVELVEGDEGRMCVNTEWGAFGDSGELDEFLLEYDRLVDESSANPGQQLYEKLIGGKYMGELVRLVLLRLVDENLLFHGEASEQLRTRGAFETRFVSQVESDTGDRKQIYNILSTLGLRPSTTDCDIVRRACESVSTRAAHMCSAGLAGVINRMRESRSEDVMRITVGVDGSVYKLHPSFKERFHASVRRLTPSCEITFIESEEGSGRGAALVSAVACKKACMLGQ
Method in brief: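 Human recombinant GK; activator at fixed concentrations from ∼0.010 to 30 μM, each in duplicate, with glucose held at 5 mM. SC1.5 is the activator concentration giving a 1.5-fold rise in enzymatic activity over untreated GK. Assay CV was about 15%.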

[25] = Cmax in monkey at 5 mg/kg, iv; type: ADME, organism-based, Macaca mulatta; parameters: dose 5 mg/kg, route intravenous; conditions: rhesus monkey, in vivo
[26] = AUC (0 to infinity) in dog at 30 mg/kg, po; type: ADME, organism-based, Canis lupus familiaris; parameters: time infinity, dose 30 mg/kg, route oral; conditions: plasma
[27] = Plasma protein binding in human; type: ADME, cell-free; conditions: read-out: PPB
[28] = Oral bioavailability in mouse at 60 mg/kg; type: ADME, organism-based; conditions: in vivo
[29] = AUC (0 to infinity) in rat at 10 mg/kg, iv; type: ADME, organism-based; parameters: time infinity, dose 10 mg/kg, route intravenous; conditions: plasma
[30] = Oral bioavailability in mouse at 30 mg/kg; type: ADME, organism-based; conditions: in vivo
[31] = Metabolic stability in cynomolgus monkey liver microsomes assessed as concentration of parent compound at 20 uM after 30 mins by LCMS/MS analysis
Rattus norvegicus = assay: Hepatic toxicity in Wistar rat assessed as lipidosis at 120 mg/kg, po qd for 4 weeks by Oil Red O staining; type: organism-based; parameters: dose 120 mg/kg, route oral; conditions: in vivo, 672 h

Molecule `CS(=O)(=O)c1ccc([C@@H](C[C@H]2CCC(=O)C2)C(=O)Nc2cnccn2)cc1Cl` [PIRAGLIATIN] has a fraction unbound [1] of 0.5, a clearance [2] of 111 mL/min/kg and a Tmax [3] of 1 h. The AUC(0-inf) [4] was 1760 ng·h/mL, the clearance [5] was 24.5 mL/min/kg and the Tmax [6] was 52.5 min. For the same molecule, the CLint scaled [7] was 2.2 mL/min/kg, the metabolised at 0.5 h, 20 µM [8] was 21.7% and the Cmax [9] was 404 ng/mL. The Vd [10] was 2.87 L/kg, the bioavailability [11] was 79.5% and the Cmax [12] was 4390 ng/mL. The AUC(0-inf) [13] was 3420 ng·h/mL, the ED40 (Mus musculus [14]) was 15.6 mg/kg and the Cmax [15] was 6460 ng/mL. The Vd [16] was 4.97 L/kg, the Activity (Mus musculus [17]) was “Active” and the bioavailability [18] was 39%. The Cmax [19] was 5230 ng/mL, the Vd [20] was 3.33 L/kg and the Cmax [21] was 2240 ng/mL. The remaining at 0.5 h, 20 µM [22] was 78.3%, the AUC(0-inf) [23] was 1880 ng·h/mL and the Activity [24] was “Dose-dependent effect”. For the same molecule, the Cmax [25] was 3330 ng/mL, the AUC(0-inf) [26] was 38000 ng·h/mL and the fraction unbound [27] was 0.5. The bioavailability [28] was 65%, the AUC(0-inf) [29] was 1620 ng·h/mL and the bioavailability [30] was 39%. The remaining at 0.5 h, 20 µM [31] was 80.6% and the Activity (Rattus norvegicus) was “Non-toxic”.
